Data as given in ChEMBL document CHEMBL1914440, “Discovery of potent, selective, and orally bioavailable alkynylphenoxyacetic acid CRTH2 (DP2) receptor antagonists for the treatment of allergic inflammatory diseases” (J Med Chem, 2011).
≈ marks a conversion by molar mass, not a printed value.

Assays:
[1] = target: T1, Prostaglandin D2 receptor 2 (Homo sapiens, UniProt Q9Y5Y4); assay: Displacement of [3H]PGD2 from human CRTH2 expressed in chinese hamster CHO cells by liquid scintillation counting; type: cell-based
T1 sequence (Q9Y5Y4 whole entry): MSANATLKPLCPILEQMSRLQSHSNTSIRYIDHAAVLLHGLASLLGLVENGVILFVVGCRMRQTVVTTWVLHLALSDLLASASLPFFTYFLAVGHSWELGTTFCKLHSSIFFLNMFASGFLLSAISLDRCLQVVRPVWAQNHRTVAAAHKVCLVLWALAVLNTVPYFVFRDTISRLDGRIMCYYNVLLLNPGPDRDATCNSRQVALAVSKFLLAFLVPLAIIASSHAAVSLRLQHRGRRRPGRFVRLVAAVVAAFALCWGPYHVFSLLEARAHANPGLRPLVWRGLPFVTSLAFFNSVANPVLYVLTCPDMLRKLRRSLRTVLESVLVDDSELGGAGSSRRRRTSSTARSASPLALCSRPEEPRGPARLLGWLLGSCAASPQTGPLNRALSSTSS
How it was run: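 Scintillation proximity competition assay: 2–5 μg human CRTH2 cell membranes, 1.5 nM [3H]PGD2, WGA-SPA beads, 10 mM HEPES/KOH pH 7.4, 10 mM MnCl2, protease inhibitors, 1% DMSO; 90 min, room temperature, shaking. Nonspecific binding defined with 1 μM PGD2. Ki by Cheng–Prusoff, mean of ≥3 independent dose–response experiments.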

[2] = Percentage unbound in human plasma; type: ADME, cell-free
[3] = Percentage unbound in rat plasma; type: ADME, cell-free
[4] = Percentage unbound in mouse plasma; type: ADME, cell-free
[5] = Intrinsic clearance in human liver microsomes assessed per mg of protein at 1 uM by LC/MS/MS analysis; type: ADME, Microsome
[6] = Intrinsic clearance in rat liver microsomes assessed per mg of protein at 1 uM by LC/MS/MS analysis; type: ADME, Microsome
[7] = Apparent permeability across human Caco2 cells at 1 uM after 2 hrs by LC/MS/MS analysis; type: ADME, cell-based; settings: Caco-2
[8] = Clearance in BALB/c mouse at 5 mg/kg, po by LC/MS/MS analysis; type: ADME, organism-based; parameters: dose 5 mg/kg, route oral; settings: in vivo
[9] = Thermodynamic solubility of the compound in 50 mM phosphate buffered saline at pH 7.4; type: physicochemical; settings: read-out: Therm_solubility
How it was run: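 Thermodynamic solubility measured in 50 mM PBS at pH 7.4.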

[10] = Half life in Sprague-Dawley rat at 1 mg/kg, iv and 5 mg/kg, po by LC/MS/MS analysis; type: ADME, organism-based; settings: in vivo
[11] = Half life in BALB/c mouse at 1 mg/kg, iv and 5 mg/kg, po by LC/MS/MS analysis; type: ADME, organism-based; settings: in vivo

Ki [1]: 9 nM
fraction unbound [2]: 0.008
fraction unbound [3]: 0.01
fraction unbound [4]: 0.024
microsomal CLint at 1 µM [5]: 11 µL/min/mg
microsomal CLint at 1 µM [6]: < 10 µL/min/mg
Papp at 2 h, 1 µM [7]: 11.8 ×10⁻⁶ cm/s
CL/F [8]: 5 mL/min/kg
solubility thermodynamic [9]: 760 µg/mL (≈ 1930 µM)
half-life [10]: 4.4 h
half-life [11]: 2.2 h
Compound: CCCS(=O)(=O)c1cccc(C#Cc2cc(Cl)ccc2OCC(=O)O)c1
